# How the values were obtained:
# [1] = target: T1, RAC-beta serine/threonine-protein kinase (Homo sapiens, UniProt P31751); assay: Inhibition of Akt2 by cell based assay
# [2] = target: T2, RAC-alpha serine/threonine-protein kinase (Homo sapiens, UniProt P31749); assay: Inhibition of Akt1 by cell based assay
# [3] = target: T2, RAC-alpha serine/threonine-protein kinase; assay: Inhibition of human cloned Akt1 expressed in Drosophila S2 cells by HTRF assay; format: cell-based
# [4] = target: T1, RAC-beta serine/threonine-protein kinase; assay: Inhibition of human cloned Akt2 expressed in Drosophila S2 cells by HTRF assay; format: cell-based
# [5] = target: T3, Serine/threonine-protein kinase Sgk1 (Homo sapiens, UniProt O00141); assay: Inhibition of SGK
# T3 sequence (O00141 whole entry): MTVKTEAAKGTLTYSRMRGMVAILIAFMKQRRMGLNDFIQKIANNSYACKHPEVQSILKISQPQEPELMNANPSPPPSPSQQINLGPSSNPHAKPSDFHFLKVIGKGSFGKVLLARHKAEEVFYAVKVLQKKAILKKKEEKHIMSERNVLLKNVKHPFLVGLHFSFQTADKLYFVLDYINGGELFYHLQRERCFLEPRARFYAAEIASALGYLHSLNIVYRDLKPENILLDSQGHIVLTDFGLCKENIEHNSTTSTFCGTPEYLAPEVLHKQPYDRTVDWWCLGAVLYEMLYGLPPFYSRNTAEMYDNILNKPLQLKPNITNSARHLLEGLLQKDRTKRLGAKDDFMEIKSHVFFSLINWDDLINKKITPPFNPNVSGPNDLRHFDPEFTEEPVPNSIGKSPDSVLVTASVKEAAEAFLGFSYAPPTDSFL
# [6] = Inhibition of PKA
# [7] = Inhibition of PKC
# [8] = target: Voltage-gated inwardly rectifying potassium channel KCNH2 (Homo sapiens, UniProt Q12809); assay: Inhibition of human ERG expressed in HEK cells by competitive radioligand binding assay; format: cell-based, HEK293
# [9] = Drug level in blood of nude mouse xenografted with […] at 70 mg/mL after 20 hrs; format: ADME, tissue-based; details: whole blood, read-out: Drug uptake
# Procedure, shortened: (§1)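 Nude mice bearing C33a cervical carcinoma tumours, 3 per concentration. Hydrochloride salt in 25% hydroxypropyl-b-cyclodextrin given by mini-pump at 8 µL/hr for 20 hrs, pump solution 70 or 18 mg/mL. Blood drawn for PK at 3, 6, 8, 11 and 20 h, so steady-state blood level is known. Euthanized at 20 h. Akt1 and Akt2 phosphorylation activity measured in lung as % inhibition.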
# [10] = Drug level in blood of nude mouse xenografted with […] at 18 mg/mL after 20 hrs; format: ADME, tissue-based; details: whole blood, read-out: Drug uptake; procedure, shortened: as §1
# Mus musculus [11] = assay: Inhibition of Akt2 phosphorylation in lung of nude mouse xenografted with C33a cells at 18 mg/mL administered through mini-pump after 20 hrs by IP kinase assay; format: functional; procedure, shortened: as §1
# Mus musculus [12] = assay: Inhibition of Akt2 phosphorylation in lung of nude mouse xenografted with C33a cells at 70 mg/mL administered through mini-pump after 20 hrs by IP kinase assay; format: functional; procedure, shortened: as §1
# Mus musculus [13] = assay: Inhibition of Akt1 phosphorylation in lung of nude mouse xenografted with C33a cells at 18 mg/mL administered through mini-pump after 20 hrs by IP kinase assay; format: functional; procedure, shortened: as §1
# [14] = Drug level in blood of nude mouse xenografted with […] at 10 mg/mL after 20 hrs; format: ADME, tissue-based; details: whole blood, read-out: Drug uptake
# Mus musculus [15] = assay: Inhibition of Akt2 phosphorylation in lung of nude mouse xenografted with C33a cells at 10 mg/mL administered through mini-pump after 20 hrs by IP kinase assay; format: functional
# Mus musculus [16] = assay: Inhibition of Akt1 phosphorylation in lung of nude mouse xenografted with C33a cells at 70 mg/mL administered through mini-pump after 20 hrs by IP kinase assay; format: functional; details: in the assay text read “10 mg/mL” for “70 mg/mL”
# Voltage-gated inwardly rectifying potassium channel KCNH2, sequence (Q12809 whole entry): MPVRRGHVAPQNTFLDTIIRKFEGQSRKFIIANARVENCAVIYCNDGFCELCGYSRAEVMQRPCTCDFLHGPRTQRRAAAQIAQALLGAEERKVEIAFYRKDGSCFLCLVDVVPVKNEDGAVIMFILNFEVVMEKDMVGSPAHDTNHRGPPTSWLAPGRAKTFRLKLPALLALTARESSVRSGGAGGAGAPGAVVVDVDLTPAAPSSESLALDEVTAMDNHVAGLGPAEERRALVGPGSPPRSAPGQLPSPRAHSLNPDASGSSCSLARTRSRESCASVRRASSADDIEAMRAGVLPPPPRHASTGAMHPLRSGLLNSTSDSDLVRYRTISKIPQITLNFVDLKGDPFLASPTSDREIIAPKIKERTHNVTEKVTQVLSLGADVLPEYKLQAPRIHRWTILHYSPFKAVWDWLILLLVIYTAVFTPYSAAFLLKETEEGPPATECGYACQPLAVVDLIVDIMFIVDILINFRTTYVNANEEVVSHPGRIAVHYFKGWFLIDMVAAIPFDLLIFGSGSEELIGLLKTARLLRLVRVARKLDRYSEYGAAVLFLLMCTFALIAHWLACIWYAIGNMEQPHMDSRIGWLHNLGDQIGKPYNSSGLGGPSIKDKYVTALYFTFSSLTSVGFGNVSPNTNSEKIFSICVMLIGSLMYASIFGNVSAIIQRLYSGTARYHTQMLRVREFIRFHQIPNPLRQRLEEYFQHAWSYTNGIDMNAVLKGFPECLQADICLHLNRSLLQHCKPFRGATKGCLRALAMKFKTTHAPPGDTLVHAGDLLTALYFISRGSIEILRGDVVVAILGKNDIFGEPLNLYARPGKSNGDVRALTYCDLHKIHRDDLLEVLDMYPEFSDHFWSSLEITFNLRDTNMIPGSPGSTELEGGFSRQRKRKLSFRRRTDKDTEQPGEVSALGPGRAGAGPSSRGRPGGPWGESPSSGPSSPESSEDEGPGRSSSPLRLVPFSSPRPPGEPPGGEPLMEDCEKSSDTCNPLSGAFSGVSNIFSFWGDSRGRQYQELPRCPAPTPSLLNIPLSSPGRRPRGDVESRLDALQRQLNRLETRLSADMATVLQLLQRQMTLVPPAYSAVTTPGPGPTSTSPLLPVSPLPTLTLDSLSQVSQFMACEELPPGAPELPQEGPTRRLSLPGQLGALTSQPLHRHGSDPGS
# T1 sequence (P31751 whole entry): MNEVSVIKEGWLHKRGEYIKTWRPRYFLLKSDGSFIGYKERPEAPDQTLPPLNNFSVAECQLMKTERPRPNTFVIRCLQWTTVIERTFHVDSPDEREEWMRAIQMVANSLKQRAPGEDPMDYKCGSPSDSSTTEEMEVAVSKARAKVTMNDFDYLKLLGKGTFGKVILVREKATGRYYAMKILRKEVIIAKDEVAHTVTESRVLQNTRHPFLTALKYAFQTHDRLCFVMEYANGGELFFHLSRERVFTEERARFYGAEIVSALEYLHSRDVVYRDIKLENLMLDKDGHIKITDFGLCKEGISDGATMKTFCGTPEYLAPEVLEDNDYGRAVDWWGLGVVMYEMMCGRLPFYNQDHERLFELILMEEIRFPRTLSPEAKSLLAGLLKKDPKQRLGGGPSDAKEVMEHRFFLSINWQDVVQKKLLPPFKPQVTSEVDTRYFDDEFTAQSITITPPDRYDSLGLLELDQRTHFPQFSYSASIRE
# T2 sequence (P31749 whole entry): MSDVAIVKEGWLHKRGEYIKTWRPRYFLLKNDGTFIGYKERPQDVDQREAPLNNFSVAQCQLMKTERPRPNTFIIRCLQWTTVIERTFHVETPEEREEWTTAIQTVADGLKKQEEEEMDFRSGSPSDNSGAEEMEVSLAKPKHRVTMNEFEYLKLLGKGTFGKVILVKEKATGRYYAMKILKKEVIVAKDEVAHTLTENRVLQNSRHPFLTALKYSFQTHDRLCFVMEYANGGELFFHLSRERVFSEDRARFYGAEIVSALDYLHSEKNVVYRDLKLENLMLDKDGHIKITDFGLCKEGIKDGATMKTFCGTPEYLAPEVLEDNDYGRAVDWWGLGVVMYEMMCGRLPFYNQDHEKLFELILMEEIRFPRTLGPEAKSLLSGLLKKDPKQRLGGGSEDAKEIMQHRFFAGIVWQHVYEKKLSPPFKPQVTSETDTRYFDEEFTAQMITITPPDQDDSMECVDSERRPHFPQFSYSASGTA
SMILES,IC50 [1] [nM],IC50 [2] [nM],IC50 [3] [nM],IC50 [4] [nM],IC50 [5] [nM],IC50 [6] [nM],IC50 [7] [nM],concentration at 20 h [9] [nM],concentration at 20 h [10] [nM],concentration at 20 h [14] [nM],IC50 [8] [nM],inhibition (INH) (Mus musculus [11]) [%],inhibition (INH) (Mus musculus [12]) [%],inhibition (INH) (Mus musculus [13]) [%],inhibition (INH) (Mus musculus [15]) [%],inhibition (INH) (Mus musculus [16]) [%]
OCCNCc1nnc2c3cc(-c4ccccc4)c(-c4ccc(CN5CCC(c6n[nH]c(-c7ccccn7)n6)CC5)cc4)nc3ccn12,251,41.8,17,77.9,> 50000,> 50000,> 50000,,,,,,,,,
Cc1nnc2c3cc(-c4ccccc4)c(-c4ccc(CN5CCC(c6n[nH]c(-c7ccccn7)n6)CC5)cc4)nc3ccn12,177,24.6,4.6,14.6,> 50000,> 50000,> 50000,,,,,,,,,
CN1CCN(Cc2nnc3c4cc(-c5ccccc5)c(-c5ccc(CN6CCC(c7n[nH]c(-c8ccccn8)n7)CC6)cc5)nc4ccn23)CC1,376,62.5,9.9,55.1,> 50000,> 50000,> 50000,,,,,,,,,
O=c1[nH]ccc2nc(-c3ccc(CN4CCC(c5n[nH]c(-c6ccccn6)n5)CC4)cc3)c(-c3ccccc3)cc12,,,,,,,,,,3000,5610,,,,4,85
ClCc1nnc2c3cc(-c4ccccc4)c(-c4ccc(CN5CCC(c6n[nH]c(-c7ccccn7)n6)CC5)cc4)nc3ccn12,483,113,26.7,10.5,> 50000,> 50000,> 50000,,,,2020,,,,,
NC(=O)Nc1nnc2c3cc(-c4ccccc4)c(-c4ccc(CN5CCC(c6n[nH]c(-c7ccccn7)n6)CC5)cc4)nc3ccn12,1210,265,8.5,24.1,> 50000,> 50000,> 50000,,,,,,,,,

# The next lines start with results.
IC50 [1] [nM],IC50 [2] [nM],IC50 [3] [nM],IC50 [4] [nM],IC50 [5] [nM],IC50 [6] [nM],IC50 [7] [nM],concentration at 20 h [9] [nM],concentration at 20 h [10] [nM],concentration at 20 h [14] [nM],SMILES,IC50 [8] [nM],inhibition (INH) (Mus musculus [11]) [%],inhibition (INH) (Mus musculus [12]) [%],inhibition (INH) (Mus musculus [13]) [%],inhibition (INH) (Mus musculus [15]) [%],inhibition (INH) (Mus musculus [16]) [%]
41,5,4,,> 50000,> 50000,> 50000,1700,1800,,c1ccc(-c2cc3c(ccn4cnnc34)nc2-c2ccc(CN3CCC(c4n[nH]c(-c5ccccn5)n4)CC3)cc2)cc1,> 10000,41,35,92,,
47.7,18.1,2.8,9.4,> 50000,> 50000,> 50000,,,,Nc1nnc2c3cc(-c4ccccc4)c(-c4ccc(CN5CCC(c6n[nH]c(-c7ccccn7)n6)CC5)cc4)nc3ccn12,,,,,,
108,17,10,10.4,> 50000,> 50000,> 50000,,,,Sc1nnc2c3cc(-c4ccccc4)c(-c4ccc(CN5CCC(c6n[nH]c(-c7ccccn7)n6)CC5)cc4)nc3ccn12,,,,,,
168,27,2.6,6.7,> 50000,> 50000,> 50000,,,,Oc1nnc2c3cc(-c4ccccc4)c(-c4ccc(CN5CCC(c6n[nH]c(-c7ccccn7)n6)CC5)cc4)nc3ccn12,5310,,,,,
74.8,18.3,3.3,2.8,,,,,,,Nc1nnc2c3cc(-c4ccccc4)c(-c4ccc(CN5CCC(n6cnc(-c7ccccn7)c6)CC5)cc4)nc3ccn12,,,,,,

# From ChEMBL document CHEMBL1141029, “Allosteric inhibitors of Akt1 and Akt2: discovery of [1,2,4]triazolo[3,4-f][1,6]naphthyridines with potent and balanced activity” (Bioorg Med Chem Lett, 2009)
